Reference: the RNAGym collection of RNA variant scans (doi:10.1126/science.aae0568)
Variants at the floor of the assay were thinned out.

B1: tRNA (parent)
chain: GUUCCGUUGGCGUAAUGGUAACGCGUCUCCCUCCUAAGGAGAAGACUGCGGGUUCGAGUCCCGUACGGAACG

Variants of: B1
Test: yeast fitness relative to wild type (ratio to wild type); higher = fitter; tRNA-Arg(CCU), competitive growth, 37 C, YPD
How it was run: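 The tRNA-Arg(CCU) gene variants were made by chemical synthesis with a 3% per-site mutation rate at 69 sites and inserted at the native genomic locus of Saccharomyces cerevisiae. After pooling, the strains were competed in YPD at 37°C for 24 hours in six parallel replicates. Gene amplicons from the start population and each end population were read by 100-nucleotide paired-end sequencing, and Darwinian fitness relative to wild type was taken from genotype frequency changes. Genotypes needed ≥ 100 starting reads, and estimates < 0.5 were set to 0.5.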

Variant | yeast fitness
U32C C62U C66G | ≤ 0.5
C4U G56A U59C A65C A70G | ≤ 0.5
G12A G38C C46G C49G G51C C61U | ≤ 0.5
A20U G48C | 0.84
C31G A37G U54A | 0.681
A21G C29A A37G A42U | 0.516
C5G U7C C11G A43G A65U | ≤ 0.5
U8A C34U C61A | ≤ 0.5
G44C G50A | 0.861
C11A G18A A36U G41C C55U U64C | ≤ 0.5
G10C A21U C22G G67C | 0.765
C30U G38C A40G | 0.569
A15G C46G G52A | 0.576
G6C A36U A43G G48A C49U U53C | ≤ 0.5
G9A A40G C60U | ≤ 0.5
C4U C11A C29U C49A | ≤ 0.5
U7C U26C G41C C46A | ≤ 0.5
A14C C27G | 0.574
G9A A15G U16A G23C | ≤ 0.5
C5A G6C A37G G52A C55G | ≤ 0.5
A15U A40U G52A A65C | ≤ 0.5

Variant | yeast fitness
U7C C31U A43G U59A | 0.505
C24U C27A C30U | 0.597
U28C C61G G68C | ≤ 0.5
C4A A20G C24G C31G | ≤ 0.5
U2A C5A C11U C27G C60A | ≤ 0.5
U19A U64C | 0.901
C27G C31A | 0.501
U7G U13C A57U | ≤ 0.5
C5G A14G C33A G56A C61A | 0.583
U2C G12A A36U | ≤ 0.5
C11A C27G U32C C33U C62U A65G | ≤ 0.5
G10A G17A C66G | 0.623
U8C A14U C34G C46A C62U A69C | ≤ 0.5
A36G A42C A43U C46A | 0.861
C30A U64C | 0.885
A36C A40G G48A A65U C66U A69U | ≤ 0.5
C30U U47A A57G G67C | ≤ 0.5
U7C U54G | 0.535
U32G C46U | 0.562
A36G A42G A70G | 0.54
U8A A40U A43U A65C | ≤ 0.5

Variant | yeast fitness
G23A C24U G38C A70C | ≤ 0.5
C11G A20U | 0.692
G9A C49U G68C | 0.657
U3C A37C C49U | 0.681
G12A A15C G39C C46U | ≤ 0.5
G6C G48C A65U A70U | ≤ 0.5
C29A A57C | 0.555
C29A U35C | ≤ 0.5
C11G U19C C34G C60A G67C | ≤ 0.5
U13C C49G U53C A57C | ≤ 0.5
G18C A40U A70G | 0.632
G6C A37U | 0.677
C29U A45U U54A | ≤ 0.5
C4G G17U G23A C55A C61A | ≤ 0.5
C24G C33G C55U | ≤ 0.5
U8G G12C C55A | ≤ 0.5
C11A C29G | 0.654
C5A A21C C30G C34U G38C C49U A70C | 0.551
U13A G23C C24G G50A | ≤ 0.5
U3A U16C C27G A36U G39C U53A A70G | ≤ 0.5
C5A A43U | 0.783

Variant | yeast fitness
G6C G9A | 1.03
C11G C31U U35A A37G A40C U47C U64G | ≤ 0.5
U8G U35G | ≤ 0.5
C49U G52C A57C G63C | ≤ 0.5
C24U A57C C61A A70G | ≤ 0.5
U8G C24G G63C | ≤ 0.5
U3G A57G | 0.908
C27G A37G A70C | 0.533
A37C G58A | 0.844
C27A G41A U47A | ≤ 0.5
A14U C22A A43G C49U | ≤ 0.5
G10A G18A C27G A37G G38A C61U | ≤ 0.5
C5A U32C A65C | 0.68
C4U C27A A40C | ≤ 0.5
C4A U26G G44C G58A U59C G68C | ≤ 0.5
U19G U53A | 0.506
U28A A40C C66U | 0.658
U2G A69C | 0.93
C30G C49A | ≤ 0.5
U3G A15G G23A | ≤ 0.5
